# TNAP act mid DEA: activates human TNAP at intermediate phosphate acceptor concentration | purified TNAP, CDP-star luminescence, 100 mM DEA, 30 min; hits give high values; scale: 0 levamisole-inhibited, 1 vehicle-only enzyme | activation factor at 20 µM | 64,000 tested, under 10 active | AID 813;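 active = activation factor of at least 2 at 20 µM, relative to controls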
# Target sequence (P05186 whole entry, looked up): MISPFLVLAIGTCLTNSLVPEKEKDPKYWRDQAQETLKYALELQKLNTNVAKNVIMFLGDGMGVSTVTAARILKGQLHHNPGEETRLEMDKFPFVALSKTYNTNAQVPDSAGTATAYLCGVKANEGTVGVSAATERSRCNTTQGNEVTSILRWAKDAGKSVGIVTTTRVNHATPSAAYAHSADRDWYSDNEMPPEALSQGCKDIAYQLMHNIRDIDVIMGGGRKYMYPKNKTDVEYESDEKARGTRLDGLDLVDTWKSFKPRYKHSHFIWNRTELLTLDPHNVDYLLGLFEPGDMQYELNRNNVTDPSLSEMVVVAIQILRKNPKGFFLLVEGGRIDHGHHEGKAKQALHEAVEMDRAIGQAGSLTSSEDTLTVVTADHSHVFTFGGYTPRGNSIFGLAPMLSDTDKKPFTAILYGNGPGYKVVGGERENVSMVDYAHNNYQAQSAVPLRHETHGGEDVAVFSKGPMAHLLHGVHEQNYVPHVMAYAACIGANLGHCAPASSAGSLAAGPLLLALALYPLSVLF
# MMP-13 inhibitor: inhibitors of human MMP13 | P45452 | MMP-13 fTHP FRET cleavage, Mca fluorescence | inhibition, % at 4 µM | 65,000 tested, 0.07% active;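 active = inhibition above the mean of compound-free control plate wells plus 3 SD, cut at about 14% in these data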;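 also: 0% = DMSO wells and 100% = wells with reference MMP-13 inhibitor after basal subtraction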
# MT1-MMP txn act: activates MT1-MMP transcription; activation factor at 10 µM; 86,000 tested, 0.16% active; HT1080 MT1-MMP promoter luciferase reporter, luminescence, overnight; hits give high values;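 active = activation factor of at least 2 for MT1-MMP transcription at 10 µM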
# SF1 activator: activates the human nuclear receptor SF-1. CHO-K1 Gal4-SF-1 LBD luciferase reporter; % increase over DMSO SF-1-specific signal. Q13285. activation, % at 10 µM. AID 522. 65,000 tested, 1.9% active;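 active = activation above the mean activation of all tested compounds plus 3 SD, cut at about 50% in these data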
#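 Material: Gal4–SF-1 LBD one-hybrid luciferase reporter in CHO-K1 cells | Amount: 4,000 cells per well | Compound dosing: 10 µM single point, 1% DMSO | Schedule: 20 h compound treatment, 37 °C | Measured by: SteadyLite luciferase luminescence | Evaluation: Percent activation versus DMSO | Control set: DMSO-treated SF-1-transfected cells as negative, DMSO-treated mock-transfected cells lacking SF-1 as background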
# RORA act: activates the human nuclear receptor RORA. CHO-K1 Gal4-RORA LBD luciferase reporter, luminescence; percent increase over mock-subtracted basal signal. activation, % at 10 µM. 65,000 tested, 1.5% active. AID 560;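 active = activation above the mean of all tested compounds plus 3 SD, cut at about 49% in these data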;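 also: 0% = DMSO-treated RORA cells and 100% = added signal equal to DMSO minus mock-transfected cells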
# * = called active by the depositor; x = no result shown. Hits are enriched below; roughly 2.1% of the tested compounds scored in any of these assays.
SMILES,TNAP act mid DEA,MMP-13 inhibitor,MT1-MMP txn act,SF1 activator,RORA act
c1csc(-c2nc3nc4ccccc4nc3n2Cc2ccc3c(c2)OCO3)c1,0.9,-27.4,1.5,63.2*,42.7
Nc1nc2sc3c(c2c(=O)s1)CCCC3,0.8,7.3,1.3,55.9*,10.6
CCN(CC)C(=O)Oc1ccc2c(=O)c(-c3ccc(OC)cc3)c(C)oc2c1,0.9,-3.6,1.2,31.3,60.4*
O=C(NCC1CCCO1)c1ccc(N2CCCCC2)nc1 (configuration not stated),0.9,2.1,1.3,12.1,14.0
c1ccc(-c2noc(C3CCCCC3)n2)nc1,0.9,3.4,1.1,55.8*,60.7*
CCc1ccccc1Nc1nc(N)nc(COC(=O)c2cccn2C)n1,1,3.8,1.7,30.7,28.4
CCOc1ccccc1C(=O)N(Cc1ccccc1)Cc1cc2cc3c(cc2[nH]c1=O)OCCO3,x,x,1.2,x,x
Clc1ccc(OCc2nc(-c3ccncc3)no2)c(Br)c1,0.9,-10.2,1.1,43.9,58.9*
COc1ccc(-c2nsc3c(N4CCN(C(=O)c5ccco5)CC4)ncnc23)cc1,0.9,-21.1,1.5,17.2,23.9
O=C(Cc1ccc(Cl)cc1)Nc1ccc(N2CCN(C(=O)c3ccco3)CC2)cc1,0.9,0.9,1,-9.4,-6.1
CCCC[C@@H]1C[C@H]1C(NC(=O)c1ccccc1)c1ccc(C(F)(F)F)cc1 (some centres not stated),x,x,1.2,x,x
C=CCNc1oc(-c2ccc(OC)cc2)nc1C#N,0.9,-250.8,1.3,56.7*,10.4
COc1nc(-c2ccccc2)ccc1-c1noc(-c2cccs2)n1,x,-4.0,1.5,48.7,48.0
CNc1oc(-c2ccc(OCc3ccccc3)cc2)nc1C#N,0.9,-153.3,1.1,57.5*,26.6
COC(=O)C1(CC(C)C)C=CCN1C(=O)c1ccccc1 (configuration not stated),x,x,1,x,x
O=C(c1ccco1)N1CCn2c1nc1ccccc12,0.9,4.5,1.7,41.0,62.0*
COc1cccc(-c2nc(-c3ccccc3)no2)c1,0.9,3.2,0.8,-9.3,13.9
O=C(OCc1csc(-c2ccccc2)n1)c1cccs1,0.8,1.6,1.5,43.0,30.6
Cc1ccc2cc3cc(C(=O)N(C)C4CCCCC4)oc3nc2c1,0.9,-0.4,1.7,76.8*,34.6
COC(=O)[C@H](Cc1ccccc1)NC(=O)[C@H]1C[C@@H]1[C@H](NC(=O)OCc1ccccc1)c1ccccc1,x,x,1.2,x,x
Cn1cccc1CNC(=O)Nc1ccc(Cl)c(Cl)c1,x,-1.4,1.7,66.4*,59.6*
CCOc1ccccc1-c1nc(-c2ccc(C)nc2OC)no1,0.9,-6.1,1.2,57.7*,36.4
CCN(CC)c1ccc(C=N/C(C#N)=C(\N)C#N)cc1,0.9,2.5,1.1,56.8*,28.0
CCCCCc1nnc(NC(=O)C(=O)OCC)s1,x,x,1.1,x,x
O=c1[nH]c2ccccc2c2nc3ccccn3c12,1,-13.3,1.7,64.9*,10.8
SMILES,TNAP act mid DEA,MMP-13 inhibitor,MT1-MMP txn act,SF1 activator,RORA act
COc1ccc(NC(=O)NCc2cccn2C)c(OC)c1,x,1.6,1,16.2,-4.9
Cn1c(C(=O)Nc2ccccc2)cc2sccc21,x,x,2.2*,x,x
O=C(OCC(=O)N1CCN(C(=O)c2ccco2)CC1)c1ccccc1OCc1ccc(Cl)cc1,0.9,-20.9,1.2,1.8,-2.6
CCn1c(C)nc2cc(C(=O)NNS(=O)(=O)c3c(C)c(C)cc(C)c3C)ccc21,x,x,1.2,x,x
CCOCC(=O)Nc1nnc(C2CCCCC2)s1,1,4.3,1.4,19.8,50.5*
Cc1nc2sc3c(c2c(=O)o1)CCCC3,0.9,3.0,1.1,8.9,5.8
CCCC/C=C/C(NC(=O)OCc1ccccc1Cl)c1ccccc1 (configuration not stated),x,x,1.2,x,x
Cn1ccnc1SCc1cn2ccccc2n1,1,-0.3,1.3,48.7,37.3
NCC[C@H](O)C(=O)N[C@@H]1C[C@H](N)[C@@H](O[C@H]2O[C@H](CN)[C@@H](O)[C@H](O)[C@H]2O)[C@H](O)[C@H]1O[C@H]1O[C@H](CO)[C@@H](O)[C@H](N)[C@H]1O,x,x,1.1,x,x
Clc1ccc2nc(N3CCCCC3)sc2c1,0.9,-1.4,1.8,64.8*,29.1
CCC/C=C(\CCC)C(NC(=O)c1ccc(C(F)(F)F)cc1)c1ccccc1 (configuration not stated),x,x,1.2,x,x
Fc1cccc2sc(N3CCOCC3)nc12,1,4.8,1.4,40.5,3.1
CCOC(=O)c1[nH]c(C)c(C(=O)NCCC2=CCCCC2)c1C,1,1.9,1.1,24.0,0.7
Cc1cccnc1NC(=O)Nc1ccc(F)cc1,0.9,-2.2,1.2,98.3*,45.8
CCN(CC)C(=O)Oc1ccc2c(=O)c(-c3ccc(OC)cc3)coc2c1,1,3.6,1.3,71.2*,68.7*
O=C(NCC#CC(CCc1ccccc1)OCc1ccccc1)c1ccccc1 (configuration not stated),x,x,1.1,x,x
Cc1ccc(-c2cc(-c3ccccc3C)[nH]n2)c(O)c1,x,x,1.8,x,x
COCC(=O)Nc1nnc(C2CCCCC2)s1,0.9,3.1,1.1,34.3,51.5*
CC(C)(O)c1cc(=O)sc2nc3ccccc3n12,1,-3.9,1.2,53.4*,71.1*
Cc1ccccc1-c1noc(-c2cccs2)n1,0.9,5.3,1.4,53.1*,39.4
O=C(Nc1cccc(-c2nc3cc(Cl)ccc3o2)c1)C1CCCO1 (configuration not stated),0.9,-22.2,1.2,80.9*,37.3
O=C(NCC1CCCO1)c1ccc2nc(N3CCCCC3)sc2c1 (configuration not stated),0.9,-3.0,1.5,53.9*,59.4*
Cc1cc(CNC(=O)[C@@H]2C[C@H]2[C@@H](NP(=O)(c2ccccc2)c2ccccc2)c2ccccc2)nn1C,x,x,1.3,x,x
COc1ccc(-n2c(C)nc3c(cnn3-c3ccc(C)c(C)c3)c2=O)cc1,1,0.2,1.1,40.0,64.8*
COc1cc2c(C#N)c(N3CCN(C)CC3)nc(N)c2c(N)n1,x,x,1.2,x,x
SMILES,TNAP act mid DEA,MMP-13 inhibitor,MT1-MMP txn act,SF1 activator,RORA act
Cc1ccc(NC(=O)NCCN2C(=O)C3C4C=CC(C4)C3C2=O)cc1 (configuration not stated),1,-2.1,1.4,97.7*,74.5*
CCCCNC(=O)c1cc(-c2ccc(OC)c(OC)c2)on1,0.9,1.0,1.1,-0.1,0.8
COc1ccc(-c2nnc(SCc3c(C)noc3C)n2N)cc1OC,x,x,1.1,x,x
CCC1=C2CC[C@H]3C(=O)N(CC)C(=O)[C@H]3[C@H]2[C@@]2(Cc3ccccc3)C(=NCC3CC3)OC(=O)N2C1=O,x,x,1.1,x,x
Cc1ccc(NC(=O)c2nnn(-c3cc(C)cc(C)c3)c2N)cc1,0.8,-4.8,1.3,69.6*,66.3*
Cc1ccc(Cn2nnc3c(=O)n(Cc4cccc(C)c4)cnc32)cc1,x,14.0*,1.2,9.8,13.2
Cc1nc2cc(Cl)c(Cl)cc2nc1C,1,-4.7,1.4,63.7*,88.8*

# Bioassay records as filed in PubChem BioAssay.
